This note sets out measurements from the RNAGym collection of RNA variant scans (doi:10.1126/science.aae0568).

Variants at the floor of the assay were thinned out. A value given as a limit tells only on which side of the number the result lay.

To fix the notation:
B1: tRNA (parent)
chain: GUUCCGUUGGCGUAAUGGUAACGCGUCUCCCUCCUAAGGAGAAGACUGCGGGUUCGAGUCCCGUACGGAACG

Variants of B1 are the subject of the series. Description: yeast fitness relative to wild type (ratio to wild type); higher = fitter; tRNA-Arg(CCU), competitive growth, 37 C, YPD. The procedure, abridged:
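For this measurement, the tRNA-Arg(CCU) gene was varied by chemical synthesis at a 3% per-site mutation rate across 69 sites, and each variant was placed at the native genomic locus in Saccharomyces cerevisiae. The pooled strains went through a 24-hour competition in YPD at 37°C in six parallel replicates, with amplicons from start and end populations read by 100-nucleotide paired-end sequencing. Darwinian fitness relative to wild type followed from the change in each genotype's frequency. Genotypes needed ≥ 100 starting reads, and estimates < 0.5 were set to 0.5.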
For G6A U54C, the yeast fitness came out at 0.948.
As for G6A U54A, the figure is 0.674.
With G6A C34U G39C, the yeast fitness was at most 0.5.
Turning to G6A U47G, the yeast fitness was 0.594.
Regarding G6C A37G A40U A45C C60G, the yeast fitness is at most 0.5.
For G6A C24U U32G A40U, the yeast fitness was at most 0.5.
In the case of G6C A15C C46A, the yeast fitness amounted to 0.504.
As for G6C A14G C49G G50A, the figure is at most 0.5; as for G6C A65C, 0.872; as for G6A G9C G68C, at most 0.5.
Turning to G6A G18C C30G C34A A37C A65U, the yeast fitness came out at 0.584.
Turning to G6A G18A G23C U26A C30U U35A A43G, the yeast fitness is at most 0.5.
As for G6A C30U G51C, the yeast fitness is at most 0.5.
G6A C24U C61G C62U C66U A69U: the yeast fitness was at most 0.5.
As to G6A C24U U32G A40U U64G, the yeast fitness was at most 0.5.
The value for G6A G68C A69G was 0.568; that for G6A G18C C30G C34A A37C C61U A65U was at most 0.5.
With G6A U28C C61U, the yeast fitness is 0.628.
Turning to G6A C49U, the yeast fitness was 0.959.
On to G6A U13A, for which the yeast fitness stood at 0.848.
In the case of G6A U13C, the yeast fitness amounted to 0.937.
Consider G6A G17C G18C A45G G58A, for which the yeast fitness was at most 0.5.
In the case of G6C C22A G41A G44C, the yeast fitness was at most 0.5.
G6A U16A A36C A37G G56C: the yeast fitness was at most 0.5.
For the variant G6C A37U A57C A69U A70C, the yeast fitness was at most 0.5.
Regarding G6C C24U, the yeast fitness came to 0.751.
As for G6C A21G C30G A37U, the figure is 0.566.
Turning to G6A C33U G56C C60U, the yeast fitness is at most 0.5.
With G6C A37C G67C, the yeast fitness is at most 0.5.
In the case of G6A C33U, the yeast fitness is 0.649.
The value for G6C A20C A40G A42U C60G was at most 0.5; that for G6A G23A C24G G44A was at most 0.5.
Regarding G6A G18C A21C C33A G56A, the yeast fitness was at most 0.5.
G6A G48C C49U: the yeast fitness worked out at 0.652.
As to G6C A70U, the yeast fitness was determined as 0.823.
As for G6A C24U U59C A69C, the figure is at most 0.5.
Turning to G6A G10A A43G U47G, the yeast fitness came to 0.761.
G6C A42U C61A U64A A69U: the yeast fitness was at most 0.5.
With G6A G23C C29G A43U G50A A65C, the yeast fitness was at most 0.5.
The value for G6A G44C G50C A57G was at most 0.5.
In the case of G6C A40G C66U, the yeast fitness is at most 0.5.
G6A C34G G68A: the yeast fitness amounted to 0.556.
On to G6A U64A, for which the yeast fitness worked out at 0.71.
In the case of G6C A14C C29U C34G C46U C66A G68C, the yeast fitness was at most 0.5.
As to G6A C49U G58A A69C, the yeast fitness is 0.605.
The value for G6A G50A C66A was at most 0.5; that for G6C C11U C27G G41C was at most 0.5; that for G6A G39A U53A was at most 0.5.
For the variant G6A G12A, the yeast fitness was found to be 0.764.
Turning to G6A C33G C34G C61A G67U, the yeast fitness was at most 0.5.
On to G6C C24G C34U U53C C55G C62A, for which the yeast fitness was found to be 0.557.
Regarding G6A U16A C33G A36U, the yeast fitness is at most 0.5.
The value for G6A C27G A36C A42C was 0.58; that for G6A U35G A42G G56C was at most 0.5; that for G6A G10A G39C A70C was at most 0.5.
The value for G6A C27U C29A G58C C66U was at most 0.5.
As for G6C A21G C24G C31A G44A, the yeast fitness was at most 0.5.
For the variant G6C A20G C22U, the yeast fitness was at most 0.5.
Take G6A G56A: the yeast fitness was 0.852.
As for G6A G56C, the figure is 0.672; as for G6C A20G C61A, at most 0.5; as for G6C C24U C27G, at most 0.5.
Take G6A C34G C62U G68C: the yeast fitness is at most 0.5.
The value for G6C C24G C27G C29A C34U was 0.684; that for G6C A45C G56A was 0.568.
On to G6A U26A C61A, for which the yeast fitness was at most 0.5.
With G6C A42C C49U, the yeast fitness is at most 0.5.
In the case of G6A G17A C24G C27G G67A, the yeast fitness was at most 0.5.
For the variant G6A G12A C22U A42C, the yeast fitness is at most 0.5.
The value for G6A U26C C62G was 0.515; that for G6C A14G A20C U47C U64A G67A was at most 0.5; that for G6C A36G G51A was at most 0.5.
G6A U26A C30G U59C: the yeast fitness is at most 0.5.
Regarding G6A U26C C29A, the yeast fitness is at most 0.5.
As to G6A C34A U47G C49G C60G, the yeast fitness is at most 0.5.
For G6A U7A, the yeast fitness came out at 0.749.
As for G6A G51C, the figure is 0.595; as for G6A G51A, 0.83.
Regarding G6A C33A A37C, the yeast fitness was at most 0.5.
On to G6C A21G C55A C61A, for which the yeast fitness was at most 0.5.
Turning to G6A G17A C27U C33A A37C, the yeast fitness is at most 0.5.
As for G6A G44C A69U, the figure is 0.586.
With G6A G12A G23C C49G U53G A57G, the yeast fitness is at most 0.5.
As for G6A G10C C30A A69U, the figure is 0.786; as for G6C C11G C27U A42G C66U, 0.552.
In the case of G6A G48C G63C, the yeast fitness came to 0.667.
Turning to G6A U26A, the yeast fitness is 0.95.
For the variant G6C A15G G51A C66U A69C, the yeast fitness was at most 0.5.
With G6A G50A G58A, the yeast fitness worked out at 0.698.
For the variant G6A C31A G51C C55G A57U C66U, the yeast fitness is at most 0.5.
The value for G6A G9C C11G C34U A57U was at most 0.5; that for G6A C29G A65U was at most 0.5; that for G6A C24U U54G A65U was at most 0.5.
As for G6A G17C U19C C29A A70G, the yeast fitness is at most 0.5.
The value for G6A C24U A40U A45U was at most 0.5; that for G6A G10C A20G C22U G38C U53C C61G was at most 0.5; that for G6C A20C U35C A40G A42U G58A G63A G67A was at most 0.5.
On to G6A U13G C27U C61G C66U, for which the yeast fitness is at most 0.5.
On to G6A C29G U35G C61U, for which the yeast fitness is at most 0.5.
Consider G6C C11A A45C C60U, for which the yeast fitness was at most 0.5.
G6A C46G U64A: the yeast fitness was found to be 0.667.
As for G6C A40G A42G A57C C66U, the figure is at most 0.5.
On to G6A U19A G23A, for which the yeast fitness is 0.603.
As for G6A U28G C60G, the yeast fitness is at most 0.5.
As for G6A C61A G67A, the yeast fitness amounted to 0.547.
In the case of G6A C46A, the yeast fitness is 0.97.
As for G6A U19G G52A, the figure is 0.606; as for G6A U54C C60G, at most 0.5; as for G6A U32A A37U A43C G48C, at most 0.5.
As for G6A U47A A57U, the figure is at most 0.5.
Take G6C A42U C49U: the yeast fitness was 0.595.
As for G6C A15C G52C, the yeast fitness is at most 0.5.
As for G6C C22A C31G C49G G68C, the figure is at most 0.5.
Turning to G6A C27G C34G A65C, the yeast fitness was at most 0.5.
For G6C C22A C33G G48C, the yeast fitness is at most 0.5.
Take G6C A37C: the yeast fitness came out at 0.693.
As for G6A C66U G67A, the figure is 0.661.
As for G6A G39C U64C, the figure is 0.605; as for G6A U7G G25C U53A A69C, at most 0.5.
For the variant G6A U54G A65U, the yeast fitness was at most 0.5.
With G6A G12A C27U C30G C55U A57C, the yeast fitness was at most 0.5.
In the case of G6A U16A C61G G67U, the yeast fitness is at most 0.5.
Turning to G6C A43C G50A A70U, the yeast fitness was determined as 0.519.
For the variant G6A C29A C31G G67A, the yeast fitness is at most 0.5.
In the case of G6A C34A A40U, the yeast fitness amounted to 0.556.
In the case of G6C A15G, the yeast fitness came out at 0.808.
Consider G6C A15U, for which the yeast fitness came out at 0.738.
Regarding G6A C31U G63A, the yeast fitness came out at 0.582.
The value for G6A C34U A40G G68A was at most 0.5; that for G6C A69U was 0.976; that for G6C A69C was 0.852.
As for G6A U16A A36C, the figure is at most 0.5; as for G6A U16G A21G A40G A42U G67C, at most 0.5; as for G6A C24U A37U A40U, at most 0.5.
Regarding G6A G38A, the yeast fitness came to 0.812.
On to G6A G38C, for which the yeast fitness is 0.808.
As for G6C C11A U32A A42G C55U, the figure is 0.605; as for G6A G9C U32C A36G, at most 0.5; as for G6A U19A G44A, at most 0.5.
As for G6C A21U A36C A57G, the figure is at most 0.5; as for G6A C27U A69U, 0.695.
For the variant G6A G9C A14G, the yeast fitness is at most 0.5.
In the case of G6A G41C C55G, the yeast fitness was found to be 0.529.
G6A U16G A21G A40G A42U: the yeast fitness stood at 0.535.
Take G6A C30G G67C: the yeast fitness was at most 0.5.
Regarding G6C A14C U54C, the yeast fitness was at most 0.5.
Take G6C C22A C31G A65C: the yeast fitness is at most 0.5.
As to G6A U26C G44C, the yeast fitness is at most 0.5.
On to G6A G9C G44C, for which the yeast fitness was 0.605.
The value for G6C C24U G52A was at most 0.5; that for G6A C30A A45U was 0.667; that for G6A U13G C27U C61G was 0.667.
Take G6A G39C: the yeast fitness came out at 0.821.
As for G6A G17A U19G A69U, the figure is 0.595.
As to G6A C27A C30U G41C A43U C49A, the yeast fitness is 0.52.
Take G6A C66U: the yeast fitness worked out at 1.03.
In the case of G6C C11A G23U G48C, the yeast fitness was at most 0.5.
As to G6A G10C, the yeast fitness stood at 0.725.
Regarding G6A U8G A45U G48C, the yeast fitness is at most 0.5.
As for G6A G63C, the figure is 0.727; as for G6A G44A C46A G52A A65U, at most 0.5; as for G6A U13A U26C C30G A65C, at most 0.5.
For the variant G6A G23C G41C C49U, the yeast fitness is at most 0.5.
As for G6A G52A G63A, the figure is at most 0.5; as for G6A U28A C30A, at most 0.5; as for G6C A20G, 0.773.
G6C A20C: the yeast fitness stood at 0.773.
